For seven compounds, inhibition and Activity results are on record in ChEMBL document CHEMBL2046422, “Structure-activity relationship of nonacidic quinazolinone inhibitors of human microsomal prostaglandin synthase 1 (mPGES 1)” (J Med Chem, 2012).

What is called inhibition is the change of the read-out against control, counted positive when it falls.

A value given as a limit tells only on which side of the number the result lay.

Experiment [1] addresses T1, Prostaglandin E synthase (Homo sapiens) (UniProt O14684).
T1 sequence (whole entry): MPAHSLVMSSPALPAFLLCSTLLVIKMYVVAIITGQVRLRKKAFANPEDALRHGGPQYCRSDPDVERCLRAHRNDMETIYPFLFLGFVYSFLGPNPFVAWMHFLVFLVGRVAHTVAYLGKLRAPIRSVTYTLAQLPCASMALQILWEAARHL
The experiment can be described thus: Inhibition of mPGES-1 derived from IL1beta and TNFalpha stimulated human HeLa cells microsomal fraction using PGH2 as substrate at 1 uM preincubated for 30 mins prior to substrate addition measured after 1 min by LC-MS/MS analysis relative to control. The method in brief:
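Microsomes were pelleted by ultracentrifugation and resuspended in buffer with 2.5 mM GSH; protein was measured by Bradford. PGE₂ was read by LC-MS/MS after solid-phase extraction with deuterated standards; n ≥ 3.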

Experiment [2] addresses T2, Prostaglandin E synthase (Mus musculus) (UniProt Q9JM51).
T2 sequence (whole entry): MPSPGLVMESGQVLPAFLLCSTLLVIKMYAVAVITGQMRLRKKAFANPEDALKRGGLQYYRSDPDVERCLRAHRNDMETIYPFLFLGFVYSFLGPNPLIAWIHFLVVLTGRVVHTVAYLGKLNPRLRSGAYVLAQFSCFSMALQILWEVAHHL
In words: Inhibition of mPGES-1 derived from LPS stimulated mouse RAW264.7 cells microsomal fraction using PGH2 as substrate at 1 uM preincubated for 30 mins prior to substrate addition measured after 1 min by LC-MS/MS analysis relative to control. Put shortly: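 Microsomes came from RAW 264.7 cells stimulated with LPS for 16 h. They were prepared by sonication and ultracentrifugation in 0.1 M potassium phosphate, pH 7.4, with GSH and protease inhibitors, and resuspended with 2.5 mM GSH; protein was measured by Bradford. Compound was tested at the stated final concentration. PGE₂ was quantified by LC-MS/MS after solid-phase extraction with PGE₂-d₄/PGD₂-d₄ standards; SEM, n ≥ 3.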

In experiment [3] the target is T3, Prostaglandin G/H synthase 2 (Homo sapiens) (UniProt P35354).
T3 sequence (whole entry): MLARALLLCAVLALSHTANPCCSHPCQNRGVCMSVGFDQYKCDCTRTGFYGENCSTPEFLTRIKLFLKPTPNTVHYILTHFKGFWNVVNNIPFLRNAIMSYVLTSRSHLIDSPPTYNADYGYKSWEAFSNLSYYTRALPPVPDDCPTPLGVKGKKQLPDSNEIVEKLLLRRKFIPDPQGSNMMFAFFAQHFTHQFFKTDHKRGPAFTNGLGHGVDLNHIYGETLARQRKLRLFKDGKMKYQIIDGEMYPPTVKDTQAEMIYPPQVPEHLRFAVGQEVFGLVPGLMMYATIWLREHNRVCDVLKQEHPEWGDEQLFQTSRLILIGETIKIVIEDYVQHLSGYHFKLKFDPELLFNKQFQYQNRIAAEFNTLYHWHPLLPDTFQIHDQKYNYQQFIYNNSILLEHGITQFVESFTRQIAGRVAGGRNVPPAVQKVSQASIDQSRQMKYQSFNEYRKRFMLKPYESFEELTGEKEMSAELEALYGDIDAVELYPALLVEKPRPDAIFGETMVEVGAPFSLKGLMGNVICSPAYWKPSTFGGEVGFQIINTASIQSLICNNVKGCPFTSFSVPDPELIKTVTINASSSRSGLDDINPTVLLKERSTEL
The experiment can be described thus: Inhibition of human recombinant COX2-mediated PGE2 synthesis using PGH2 as substrate at 1 uM by LC-MS/MS analysis relative to control. Put shortly: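 Direct enzyme test with a COX inhibitor screening kit, run per the kit protocol: COX-1 was ovine, COX-2 human recombinant. […] Prostaglandins were quantified by LC-MS/MS after solid-phase extraction. Mean of n ≥ 3.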

The target of experiment [4] is T1, Prostaglandin E synthase (Homo sapiens). The experiment can be described thus: Inhibition of mPGES-1 in IL1beta and TNFalpha-stimulated human HeLa cells assessed as PGE2 level after 24 hrs by LC-MS/MS analysis. In kind it is cell-based. Put shortly: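 HeLa cells (2 × 10⁴) were grown 24 h at 37 °C. The medium was then replaced with IL-1β (1 ng/mL) + TNFα (5 ng/mL), or PBS for unstimulated controls, together with compound at 1, 10 or 100 μM, or DMSO, for 24 h at 37 °C. Supernatant PGE₂ was quantified by LC-MS/MS after solid-phase extraction with deuterated standards. Inhibition is percent of DMSO control corrected for unstimulated background, SEM, n ≥ 3.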

Experiment [5] concerns the target T3, Prostaglandin G/H synthase 2 (Homo sapiens). The experiment can be described thus: Inhibition of COX2 in LPS-stimulated human whole blood assessed as residual PGE2 level at 100 uM preincubated for 15 mins prior to LPS-stimulation measured after 24 hrs by LC-MS/MS analysis relative to control. Put shortly:
(§1)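 Human whole blood received compound in DMSO plus acetylsalicylic acid (10 μg/mL) to block COX-1, 15 min at 37 °C. LPS (10 μg/mL final) in autologous plasma was added to induce COX-2/mPGES-1, and blood was incubated 24 h at 37 °C. Samples were chilled on ice 5 min, and plasma prostaglandins were extracted by solid-phase extraction and quantified by LC-MS/MS. Values are relative to vehicle.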

Experiment [6] has the same target. In words: Inhibition of COX2 in LPS-stimulated human whole blood assessed as residual PGF2alpha level at 100 uM preincubated for 15 mins prior to LPS-stimulation measured after 24 hrs by LC-MS/MS analysis relative to control. The method in brief:
as §1

For experiment [7], the target named is T4, 5-lipoxygenase/FLAP (Homo sapiens) (UniProt P09917+P20292). The experiment can be described thus: Inhibition of 5-lipoxygenase/FLAP in calcium ionophore-stimulated human whole blood assessed as 5(s)HETE level at 10 uM preincubated for 15 mins prior to calcium ionophore-stimulation measured after 15 mins by LC-MS/MS analysis. In kind it is protein-complex assay. The arrangement: scale not given: the % may be the effect or the level left. Put shortly:
(§2)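 Heparinized human whole blood (500 μL) was preincubated with compound for 15 min at 37 °C. It was then stimulated with 20 μM calcium ionophore A23187 in autologous plasma for 15 min at 37 °C and chilled on ice for 5 min. Plasma was collected by centrifugation at 4 °C. Eicosanoids were recovered by liquid–liquid extraction with deuterated internal standards and quantified by LC-MS/MS (MRM). Levels are relative to vehicle-treated blood.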

Experiment [8] addresses T4, 5-lipoxygenase/FLAP (Homo sapiens). In words: Inhibition of 5-lipoxygenase/FLAP in calcium ionophore-stimulated human whole blood assessed as residual 15(s)HETE level at 10 uM preincubated for 15 mins prior to calcium ionophore-stimulation measured after 15 mins by LC-MS/MS analysis. It counts as protein-complex assay. The method in brief: as §2
For experiment [9] the target is unchanged. The experiment can be described thus: Inhibition of 5-lipoxygenase/FLAP in calcium ionophore-stimulated human whole blood assessed as residual (+/-)11HETE level at 10 uM preincubated for 15 mins prior to calcium ionophore-stimulation measured after 15 mins by LC-MS/MS analysis. It counts as protein-complex assay. The method in brief: as §2
Experiment [10] has as its target T2, Prostaglandin E synthase (Mus musculus). The experiment can be described thus: Inhibition of mPGES-1 derived from LPS stimulated mouse NIH3T3 cells microsomal fraction using PGH2 as substrate at 1 uM preincubated for 30 mins prior to substrate addition measured after 1 min by LC-MS/MS analysis relative to control.

Consider `CCCc1nc2ccc(NC(=O)c3c(F)cccc3Cl)cc2c(=O)n1Cc1cccc(Cl)c1`, for which the inhibition in experiment [1] is 75.6%; in [2], -8.7%; in [3], under 0%; in experiment [4], “Dose-dependent effect”. Moreover, the Activity is 54.7% in experiment [5]; 97% in experiment [6]; 92.1% in experiment [7]; 111% in experiment [8]; 123% in experiment [9].

On to `CCCc1nc2ccc(NC(=O)c3ccccc3Cl)cc2c(=O)n1Cc1ccc(-c2ccccc2)cc1`, for which the inhibition in [1] is 74.2%; in experiment [2] it was 11.8%; in experiment [10], 20.3%; in experiment [3], 5.8%; in experiment [4], “Dose-dependent effect”. Moreover, the Activity was found to be 52.1% in experiment [5]; 92.6% in experiment [6]; 74.8% in experiment [7]; 94.2% in experiment [8]; 84.8% in [9].

Turning to `CCCc1nc2ccc(NC(=O)c3ccccc3C)cc2c(=O)n1Cc1cccc(Cl)c1`, the inhibition in experiment [1] was 63.1%; in [2], 6%; in [10], 0.9%; in [3], under 0%; in experiment [4], “Dose-dependent effect”. Moreover, the Activity is 53% in experiment [5]; 93.8% in [6]; 74.4% in [7]; 83.4% in experiment [8]; 86.5% in experiment [9].

Consider `CCCc1nc2ccc(NC(=O)c3ccccc3Cl)cc2c(=O)n1Cc1ccc(-c2ccc(Cl)cc2)cc1`, for which the inhibition was 68.8% in experiment [1]; 12.4% in [2]; 17.1% in experiment [10]; under 0% in experiment [3]; “Dose-dependent effect” in experiment [4]. Also, the Activity was found to be 174% in experiment [5]; 234% in experiment [6]; 157% in experiment [7]; 93.8% in [8]; 85.2% in [9].

As for `CCCc1nc2ccc(NC(=O)c3ccccc3Cl)cc2c(=O)n1Cc1ccc(-c2cccc(Cl)c2)cc1`, the inhibition in experiment [1] is 66.7%; in [2] it was 8.4%; in [10] it was 10.7%; in experiment [3], 6.7%; in [4], “Dose-dependent effect”. Also, the Activity in [5] worked out at 51.2%; in experiment [6] it was 94.2%; in experiment [7] it was 79%; in experiment [8], 83.1%; in [9], 76.8%.

For the compound `CCCc1nc2ccc(NC(=O)c3ccccc3Cl)cc2c(=O)n1Cc1ccc(-c2cccc(OC)c2)cc1`, the inhibition is 71.5% in experiment [1]; 15.3% in [2]; 4.6% in [10]; 2.5% in [3]; “Dose-dependent effect” in experiment [4]. For the same compound, the Activity in experiment [5] was determined as 50%; in [6] it was 92.5%; in [7], 67.8%; in experiment [8], 80%; in [9] it was 77%.

On to `CCCc1nc2ccc(NC(=O)c3ccccc3Cl)cc2c(=O)n1Cc1cccc(Cl)c1`, for which the inhibition was 86.3% in [1]; 9.5% in [2]; -0.8% in [10]; under 0% in [3]; “Dose-dependent effect” in experiment [4]. Also, the Activity in [5] is 37.4%; in experiment [6], 81.3%; in experiment [7], 92%; in [8], 90.3%; in [9], 71.6%.
